Activity calls are given as the source filed them. The rule behind the calls is not given here.
Experiments:
[1] = system: Mus musculus; assay: Observation of behavior in mice following 30 mg/kg i.p. administration; No significant change.; format: functional, organism-based; design: dose 30 mg/kg
[2] = system: HL-60; assay: Inhibitory concentration against interleukin-1 beta production in HL-60 cells stimulated with lipopolysaccharide (LPS).; format: functional, cell-based; conditions: Homo sapiens
Summary of the method: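 IC50 obtained by comparing IL-1β yield with an untreated control to which no test compound was added.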

[3] = system: Mus musculus; assay: Observation of behavior in mice after ip administration at the dose of 30 mg/kg; symptoms were tremor, dyspnea, difficulty in walking and death; format: functional, organism-based; design: dose 30 mg/kg
[4] = species: Mus musculus; assay: Number of dead mice/total number of mice used; 6/8; format: ADME, organism-based; conditions: in vivo
[5] = system: Mus musculus; assay: Observation of behavior in mice after ip administration at the dose of 30 mg/kg; Weak sedation; format: functional, organism-based; design: dose 30 mg/kg
[6] = system: Mus musculus; assay: Observation of behavior in mice after ip administration at the dose of 30 mg/kg; Depression of spontaneous locomotor activity; format: functional, organism-based; design: dose 30 mg/kg

IC50 [2]	Compound	Symptoms [1]	other results
2540 nM	COc1ccc(-c2cc(Oc3ccc(Cl)cc3Cl)nnc2-c2ccc(OC)cc2)cc1	No significant change	–
20500 nM	COc1ccc(-c2cc(Sc3ccccc3)nnc2-c2ccc(OC)cc2)cc1	No significant change	–
150 nM	COc1ccc(-c2cc(Oc3ccccc3C#N)nnc2-c2ccc(OC)cc2)cc1	No significant change	–
1380 nM	COc1ccc(-c2cc(Oc3cc(F)cc(F)c3)nnc2-c2ccc(OC)cc2)cc1	No significant change	–
2360 nM	COc1ccc(-c2cc(Oc3cccc([N+](=O)[O-])c3)nnc2-c2ccc(OC)cc2)cc1	No significant change	–
1870 nM	COc1ccc(-c2cc(Sc3ccc(F)cc3F)nnc2-c2ccc(OC)cc2)cc1	–	Symptoms [5]: Weak sedation
1920 nM	COc1ccc(-c2cc(Nc3ccc(F)cc3F)nnc2-c2ccc(OC)cc2)cc1	No significant change	–
> 100000 nM	COc1ccc(-c2cc(NCc3ccccc3)nnc2-c2ccc(OC)cc2)cc1	–	–
3160 nM	CCCN(c1cc(-c2ccc(OC)cc2)c(-c2ccc(OC)cc2)nn1)c1ccc(F)cc1F	No significant change	–
1240 nM	COc1ccc(-c2cc(Oc3ccncc3)nnc2-c2ccc(OC)cc2)cc1	No significant change	–
6600 nM	COc1ccc(-c2ncc(C#N)nc2-c2ccc(OC)cc2)cc1	–	Symptoms [5]: Weak sedation
2810 nM	COc1ccc(-c2cc(-c3ccccc3)nnc2-c2ccc(OC)cc2)cc1	No significant change	–
450 nM	COc1ccc(Oc2cc(-c3ccc(OC)cc3)c(-c3ccc(OC)cc3)nn2)cc1	–	–
760 nM	C[C@]12C=CC(=O)C=C1CCC1[C@@H]2[C@@H](O)C[C@@]2(C)[C@H]1CC[C@]2(O)C(=O)CO (single isomer, unassigned) [PREDNISOLONE]	inactive	–
100 nM	COc1ccc(-c2cc(Oc3ccccc3)nnc2-c2ccc(OC)cc2)cc1	No significant change	–
630 nM	COc1ccc(-c2cc(Oc3ccc([N+](=O)[O-])cc3)nnc2-c2ccc(OC)cc2)cc1	No significant change	–
> 100000 nM	COc1ccc(-c2cc(Oc3ccc(C#N)cc3)nnc2-c2ccc(OC)cc2)cc1	No significant change	–
160 nM	COc1ccc(-c2cc(Oc3cccc(C#N)c3)nnc2-c2ccc(OC)cc2)cc1	–	–
2880 nM	COc1ccc(-c2cnc(C#N)nc2-c2ccc(OC)cc2)cc1	No significant change	–
2320 nM	COc1ccc(-c2cc(Oc3ccc(F)cc3F)nnc2-c2ccc(OC)cc2)cc1	–	Symptoms [6]: Depression of spontaneous locomotor activity
200 nM	COc1ccc(-c2cc(Sc3cc(Cl)c(Cl)c(Cl)c3)nnc2-c2ccc(OC)cc2)cc1	No significant change	–
40 nM	COc1ccc(-c2cc(Oc3c(F)c(F)c(F)c(F)c3F)nnc2-c2ccc(OC)cc2)cc1	–	Symptoms [6]: Depression of spontaneous locomotor activity
120 nM	COc1ccc(-c2cc(Oc3cccc(F)c3F)nnc2-c2ccc(OC)cc2)cc1	No significant change	–
350 nM	COc1ccc(-c2cc(Oc3c(F)cccc3F)nnc2-c2ccc(OC)cc2)cc1	No significant change	–
190 nM	COc1ccc(-c2cc(Oc3c(F)c(F)cc(F)c3F)nnc2-c2ccc(OC)cc2)cc1	No significant change	–
180 nM	COc1ccc(-c2cc(Oc3cc(F)ccc3F)nnc2-c2ccc(OC)cc2)cc1	–	–
> 100000 nM	COc1ccc(-c2cc(Nc3cc(OC)c(OC)c(OC)c3)nnc2-c2ccc(OC)cc2)cc1	No significant change	–
460 nM	COc1ccc(-c2cc(Oc3ccc(F)c(F)c3)nnc2-c2ccc(OC)cc2)cc1	–	–

Compound	IC50 [2]	Symptoms [1]	other results
COc1ccc(-c2cc(C#N)nnc2-c2ccc(OC)cc2)cc1	90 nM	–	Symptoms [3]: Tremor, dyspnea, difficulty in walking and death; Activity [4]: 6

Reference: ChEMBL document CHEMBL1133942, “Synthesis and bioactivities of novel pyridazine derivatives: inhibitors of interleukin-1 beta (IL-1beta) production” (Bioorg Med Chem Lett, 2001)
